Entries after “also recorded” stand apart in the source; their conditions may differ.
Experiments:
[1] = tested on: farnesylated substrates (YnF labeling) in EA.hy926 cells; type: cell-based, human; settings: for mean in-cell IC50 response (YnF labeling of farnesylated substrates): 10 µM YnF, 1 h inhibitor pre-incubation + 8 h
In short: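 EA.hy926 endothelial cells labeled with alkyne prenyl probe alongside increasing concentrations of prenyl transferase inhibitor. Lysates were spiked with a heavy SILAC standard, a lysate dual-labeled with 13C615N4-Arg/13C615N2-Lys (R10K8) plus the same probe. Probe-labeled proteins were quantified against this standard by spike-in SILAC chemical proteomics, giving dose-response curves per farnesylated substrate.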

EA.hy926 cells = test: Cell toxicity observed during cell treatment; type: cell-based, human; settings: data not shown
FTase = FTase (Rattus norvegicus, UniProt Q02293+Q04631); settings: read-out: IC50 (weak FTI); cited from earlier work
[2] = tested on: YnGG labeling of farnesylated substrates in EA.hy926 cells; type: cell-based, human
In short: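 Human EA.hy926 cells given an FTase inhibitor over a range of concentrations and labeled with YnF or YnGG in parallel. Probe incorporation was quantified proteome-wide by spike-in SILAC chemical proteomics. Changes in the YnF/YnGG incorporation ratio were compared with loss of YnF labeling across concentrations. Points are mean of n=3 ± standard deviation.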

Chain of FTase (Q02293 whole entry, one chain of several): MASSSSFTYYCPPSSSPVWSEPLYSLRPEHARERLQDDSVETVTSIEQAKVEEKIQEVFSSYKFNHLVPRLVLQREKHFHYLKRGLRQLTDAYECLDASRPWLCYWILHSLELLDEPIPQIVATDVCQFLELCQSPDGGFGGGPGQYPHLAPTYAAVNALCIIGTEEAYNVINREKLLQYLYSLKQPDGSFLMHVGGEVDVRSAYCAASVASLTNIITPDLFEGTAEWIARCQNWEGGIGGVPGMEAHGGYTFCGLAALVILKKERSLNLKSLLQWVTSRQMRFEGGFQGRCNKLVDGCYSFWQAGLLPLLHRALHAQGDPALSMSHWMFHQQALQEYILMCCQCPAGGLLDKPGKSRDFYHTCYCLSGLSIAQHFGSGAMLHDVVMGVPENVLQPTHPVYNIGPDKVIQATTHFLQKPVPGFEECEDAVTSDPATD

Row | Compound | selectivity at the whole proteome level [1] | mean in-cell IC50 response (YnF labeling of farnesylated substrates) [1] | concentration above which acute cell toxicity was evident (EA.hy926 cells) [µM] | IC50 (FTase) [µM] | impact on farnesylation (YnF labeling) ([1]; up to the highest concentration tested (10 µM)) | concentration of maximum increase in YnGG labeling of KRAS ([2]; KRAS) [nM] | concentration of maximum increase in YnGG labeling of NRAS ([2]; NRAS) [nM] | concentration of maximum increase in YnGG labeling of RRAS2 ([2]; RRAS2) [nM]
1 | COC(=O)[C@H](CCSC)NC(=O)c1ccc(NC[C@@H](N)CS)cc1-c1ccccc1 [FTI-277] | excellent selectivity | micromolar |  |  |  |  |  | 
2 | CCCC[C@@H](C)/C=C(C)/C=C(\C)C(=O)NC1=C[C@@](O)(/C=C/C=C/C=C/C(=O)NC2=C(O)CCC2=O)[C@@H]2O[C@@H]2C1=O [Manumycin A] |  |  | > 10 | 5 | no evidence that Manumycin A impacted farnesylation; also recorded: insensitive |  |  | 
3 | Cn1cncc1[C@@](N)(c1ccc(Cl)cc1)c1ccc2c(c1)c(-c1cccc(Cl)c1)cc(=O)n2C [Tipifarnib] | excellent selectivity | low nanomolar |  |  |  | 10 | 5 | 1
